Data from PubChem BioAssay.
Results filed as inconclusive are left out. Calls of active or inactive are those of the source.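 How the source made its calls, unless noted: active means cell viability at or below a set limit in both duplicate runs, the limit being the all-compound median minus 4 SD (cut at about 23% in these data, passing the limit was not always enough); inconclusive means no clear call, values can overlap the other calls; inactive means the rest.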

Tests used:
[1] = S. cerevisiae growth inhibition in permissive medium (OD615), pilot counter-assay for S. cerevisiae lifespan shortening project, permissive growth control (AID 705;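 active means growth inhibition above 25% in both replicates, a cutoff set 3 SD above the mean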); conditions: OD615, 24 h, at 10 µM, hits give high values
Method in brief: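 System – S. cerevisiae with engineered DeaD lifespan system · Buffer or medium – SC raffinose/galactose permissive medium · Schedule – cells pre-grown 4 h, then 24 h compound exposure, 30 °C humidified · Technique – culture turbidity as optical density at 615 nm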

[2] = S. cerevisiae growth inhibition in restrictive medium, OD615, pilot screen, restrictive growth control, yeast lifespan reduction project (AID 706;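 active means growth inhibition above a set limit, 3 SD over mean compound inhibition, in both replicates, cut at about 43% in these data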;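 further: modified DeaD lifespan yeast strain shifted to restrictive glucose medium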); conditions: OD615, 48 h, at 10 µM, hits give high values
Method in brief: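 Material: engineered S. cerevisiae DeaD strain / Medium: glucose-based CSMM-D restrictive medium / Compound: single dose of 10 µM compound final, 0.25% DMSO / Timing: 4 h pre-incubation, 48 h exposure at 30 °C / Technique: OD615 absorbance reading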

[3] = doxorubicin toxicity protection in MRP-1 cells – H69AR cells, CellTiter-Glo, duplicate, MRP-1 activator project, pilot screen (AID 807;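 active means viability increase at or above a cutoff of the median across tested compounds plus 3 SD, cut at about 8.5% in these data, passing the limit was not always enough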;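 further: compound pretreatment 18-22 h then 72 h combined with doxorubicin; 0% = doxorubicin alone and 100% = vehicle without doxorubicin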); conditions: H69AR viability with doxorubicin, CellTiter-Glo luminescence; at 10 µM; hits give high values
[4] = viability of HCT116 without oncogenic beta-catenin – human colon tumor cells, pilot screen (AID 823); conditions: HCT116 beta-catenin knockout viability, CellTiter-Glo, 60 h; at 10 µM; hits give low values;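 further: 0% = wells killed by 20 µM Hyamine and 100% = untreated DMSO cell wells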
[5] = viability of PTEN-null HCT116 cells – cell-based, HCT116 clonal line, CellTiter-Glo, pilot screen (AID 824;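 active means viability at or below 27.92% in each of two runs, the all-compound median minus 4 SD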;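 further: 0% = 20 µM Hyamine control and 100% = vehicle cell control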); conditions: HCT116 PTEN-deleted viability, 60 h, at 10 µM, hits give low values
[6] = RAM pathway blockade in budding yeast – dse1pr::URA3 reporter, 5-FOA selection, pilot screen (AID 869;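 active means inhibition over a set limit, the all-compound mean plus 3 SD, in both replicate runs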;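 further: 0% = DMSO wells with no growth and 100% = 10 µM 1-NA-PP1 with full growth; RAM network block rescues cells from 5-FOA so hits raise OD615 growth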); conditions: S. cerevisiae dse1pr::URA3 5-FOA growth, OD615, 2 d; at 10 µM; hits give high values; strain carries analog-sensitive mutant Cbk1 kinase
[7] = RAM signaling pathway blockade in yeast – S. cerevisiae, Pdr1DBD-CYC8 efflux-inhibited sensitized strain, primary screen (AID 1298;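 active means RAM network inhibition above 8.4% in each of two replicates, 3 SD over the compound average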;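 further: 0% = DMSO untreated cells without growth and 100% = 10 µM 1-NA-PP1 full growth; higher means more yeast growth rescued from 5-FOA killing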); conditions: S. cerevisiae cbk1-as DSE1-URA3 strain, 5-FOA growth OD615, 2 d; at 50 µM; hits give high values

CCNc1nc(OCCNS(=O)(=O)c2cc(C)ccc2C)nc(N(C)C)n1
inactive: growth inhibition [1] -7.45% | growth inhibition [2] -11.1% | viability increase [3] -0.92% | viability [4] 78.7% | viability [5] 78.8% | inhibition [6] 0.025% | RAM network inhibition [7] -0.63%

CC(=O)Nc1ccc(C2Nc3ccccc3C(=O)N2C2CCCCC2)cc1 (stereo not given)
inactive: growth inhibition [1] -5.95% | growth inhibition [2] -9.11% | viability increase [3] -1.42% | viability [4] 94.9% | viability [5] 93.6% | inhibition [6] 2.73% | RAM network inhibition [7] -0.56%

Nc1nc(Nc2cccc(F)c2)nc2ccccc12
inactive: growth inhibition [1] -11.6% | growth inhibition [2] -30.8% | viability increase [3] -5.76% | viability [4] 70.3% | viability [5] 67.6% | inhibition [6] 1.88% | RAM network inhibition [7] 4.92%

CCOC(=O)NC(Nc1ncccn1)(C(F)(F)F)C(F)(F)F
inactive: growth inhibition [1] 0.98% | growth inhibition [2] -5.49% | viability increase [3] -3.34% | viability [4] 94.4% | viability [5] 97.5% | inhibition [6] 1.17% | RAM network inhibition [7] 0.47%

CC(C)Sc1nnc(NC(=O)C2CC2)s1
inactive: growth inhibition [1] -12.6% | growth inhibition [2] -3.5% | viability increase [3] -0.09% | viability [4] 98.1% | viability [5] 102% | inhibition [6] 1.93% | RAM network inhibition [7] 3.62%

CC(=O)Oc1ccc(N2C(=O)C3C4C=CC(O4)C3C2=O)cc1 (stereo not given)
inactive: growth inhibition [1] 14.2% | growth inhibition [2] 27.7% | viability increase [3] -1.46% | viability [4] 92.1% | viability [5] 101% | inhibition [6] 2.19% | RAM network inhibition [7] 0.14%

COc1cccc2c(=O)n(CC(=O)NC3CCCC3)ccc12
inactive: growth inhibition [1] -19.3% | growth inhibition [2] -5.62% | viability increase [3] -1.22% | viability [4] 99.1% | viability [5] 94% | inhibition [6] -0.215% | RAM network inhibition [7] 3.83%

CCc1nnc(NC(=O)c2ccc(S(=O)(=O)N(CCOC)CCOC)cc2)s1
inactive: growth inhibition [1] -9.86% | growth inhibition [2] -3% | viability increase [3] 3.39% | viability [4] 115% | viability [5] 107% | inhibition [6] 0.77% | RAM network inhibition [7] 1.29%

CCOC(=O)CNC(=O)C(NC(=O)C1CCC(C)CC1)C(C)CC (stereo not given)
inactive: growth inhibition [1] 0.975% | growth inhibition [2] -17.8% | viability increase [3] -1.73% | viability [4] 98.8% | viability [5] 98% | inhibition [6] 0.95% | RAM network inhibition [7] 0.93%

COCC(C)NC(=O)NC1(C(F)(F)F)Oc2ccc(Cl)cc2O1 (stereo not given)
inactive: growth inhibition [1] -10% | growth inhibition [2] -25.1% | viability increase [3] -5.78% | viability [4] 32.7% | viability [5] 38% | inhibition [6] 0.985% | RAM network inhibition [7] 4.1%

Cc1ccc(S(=O)(=O)NC2OC(=O)C(Cl)=C2Cl)cc1 (stereo not given)
inactive: growth inhibition [1] -17.3% | growth inhibition [2] 10.1% | viability increase [3] -3.7% | viability [4] 86.4% | viability [5] 104% | inhibition [6] 0.495% | RAM network inhibition [7] 2.08%

O=c1cc(O)c2c(=O)n(-c3ccccc3)c3ccccc3c2o1
inactive: growth inhibition [1] 8.67% | growth inhibition [2] 4.96% | viability increase [3] -4.59% | viability [4] 98.3% | viability [5] 87.1% | inhibition [6] 0.67% | RAM network inhibition [7] 0.42%

COCCn1c(=O)[nH]c2cc(C(=O)NC3CCCCCC3)ccc2c1=O
inactive: growth inhibition [1] -17.4% | growth inhibition [2] -10.9% | viability increase [3] -3.33% | viability [4] 93.7% | viability [5] 87.6% | RAM network inhibition [7] 4.43%
active: inhibition [6] 6.66%

Cc1[nH]n(-c2ccccc2)c(=O)c1S(=O)(=O)c1ccccc1
inactive: growth inhibition [1] -0.29% | growth inhibition [2] -3.15% | viability increase [3] 0.62% | viability [4] 102% | viability [5] 98.7% | inhibition [6] 0.08% | RAM network inhibition [7] 2.99%

CSC1=NCCN1C(=O)COc1ccc2ccccc2c1
inactive: growth inhibition [1] -2.13% | growth inhibition [2] -6.38% | viability increase [3] 0.69% | viability [4] 98.9% | viability [5] 101% | inhibition [6] 2.77% | RAM network inhibition [7] -0.94%
